Source: ChEMBL document CHEMBL1153308 (Bioorg Med Chem Lett, 2009)

Experiments:
[1] = molecular target: T1, Replicase polyprotein 1ab (Severe acute respiratory syndrome-related coronavirus, UniProt P0C6X7); test: Inhibition of ATPase activity of SCV helicase assessed as phosphate release by colorimetric assay
In short: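 Purified SCV NTPase/helicase (400 nM in 50 mM Tris/HCl pH 6.6) preincubated with compounds for 5 min at rt. Stopped with malachite green/molybdate reagent in 1 M HCl. A620 read after 5 min, with phosphate from a standard curve.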

[2] = molecular target: T1, Replicase polyprotein 1ab; test: Inhibition of SCV helicase assessed as duplex-DNA unwinding by FRET based assay
In short: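 Substrate was 25-bp dsDNA with a 20-dT 5′-overhang. SCV helicase (150 nM in 20 mM HEPES pH 7.4) preincubated with compounds for 5 min at rt. Started with 5X reaction solution (5 mM MgCl2, 45 mM ATP, 25 mM DTT, 100 nM dsDNA substrate as 5X concentrations), then 2 min at 37 °C. Stopped with EDTA plus unmodified trap oligomer, with FRET read-out.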

[3] = Inhibition of HCV RNA dependent RNA polymerase; parameters: species or system Hepacivirus hominis

Row | SMILES | IC50 [1] [µM] | IC50 [2] [µM] | IC50 [3] [µM]
1 | O=C(O)/C(O)=C/C(=O)c1cccc(NCc2ccccc2)c1 | > 50 | 5.4 | 0.96
2 | O=C(O)/C(O)=C/C(=O)c1ccc(OCc2ccccc2)cc1 | 41.3 | 39.9 | 0.96
3 | O=C(O)/C(O)=C/C(=O)c1ccc(OCc2ccc(Cl)cc2)cc1 | > 50 | > 50 | 0.96
4 | O=C(O)/C(O)=C/C(=O)c1cccc(OCc2ccccc2)c1 | > 50 | > 50 | 0.96
5 | O=C(O)/C(O)=C/C(=O)c1cccc(OCc2ccc(Cl)cc2)c1 | 24.4 | 13.6 | 0.96
6 | O=C(O)/C(O)=C/C(=O)c1ccccc1OCc1ccc(Cl)cc1 | > 50 | 28.7 | 0.96
7 | O=C(O)/C(O)=C/C(=O)c1ccccc1OCc1ccccc1 | > 50 | > 50 | 0.96
8 | O=C(O)/C(O)=C/C(=O)c1cccc(NCc2ccc(Cl)cc2)c1 | > 50 | 11 | 0.96
